Active and inactive are the calls of the source. No cut-off for these calls is given here.
Tests used:
[1] = biological target: Histone deacetylase 1 (Homo sapiens, UniProt Q13547); test: Inhibition of recombinant full length human HDAC1 expressed in SF9 baculovirus using FAM- labelled acetylated peptide as substrate measured by Electrophoretic mobility shift assay
[2] = biological target: T1, Protein deacetylase HDAC6 (Homo sapiens) (UniProt Q9UBN7); test: Inhibition of HDAC6 in human MV4-11 cells assessed as increase in acetylation of alpha tubulin at 0.5 uM measured after 6 hrs by Western blot assay relative to histone H3 acetylation; format: cell-based
T1 sequence (whole entry): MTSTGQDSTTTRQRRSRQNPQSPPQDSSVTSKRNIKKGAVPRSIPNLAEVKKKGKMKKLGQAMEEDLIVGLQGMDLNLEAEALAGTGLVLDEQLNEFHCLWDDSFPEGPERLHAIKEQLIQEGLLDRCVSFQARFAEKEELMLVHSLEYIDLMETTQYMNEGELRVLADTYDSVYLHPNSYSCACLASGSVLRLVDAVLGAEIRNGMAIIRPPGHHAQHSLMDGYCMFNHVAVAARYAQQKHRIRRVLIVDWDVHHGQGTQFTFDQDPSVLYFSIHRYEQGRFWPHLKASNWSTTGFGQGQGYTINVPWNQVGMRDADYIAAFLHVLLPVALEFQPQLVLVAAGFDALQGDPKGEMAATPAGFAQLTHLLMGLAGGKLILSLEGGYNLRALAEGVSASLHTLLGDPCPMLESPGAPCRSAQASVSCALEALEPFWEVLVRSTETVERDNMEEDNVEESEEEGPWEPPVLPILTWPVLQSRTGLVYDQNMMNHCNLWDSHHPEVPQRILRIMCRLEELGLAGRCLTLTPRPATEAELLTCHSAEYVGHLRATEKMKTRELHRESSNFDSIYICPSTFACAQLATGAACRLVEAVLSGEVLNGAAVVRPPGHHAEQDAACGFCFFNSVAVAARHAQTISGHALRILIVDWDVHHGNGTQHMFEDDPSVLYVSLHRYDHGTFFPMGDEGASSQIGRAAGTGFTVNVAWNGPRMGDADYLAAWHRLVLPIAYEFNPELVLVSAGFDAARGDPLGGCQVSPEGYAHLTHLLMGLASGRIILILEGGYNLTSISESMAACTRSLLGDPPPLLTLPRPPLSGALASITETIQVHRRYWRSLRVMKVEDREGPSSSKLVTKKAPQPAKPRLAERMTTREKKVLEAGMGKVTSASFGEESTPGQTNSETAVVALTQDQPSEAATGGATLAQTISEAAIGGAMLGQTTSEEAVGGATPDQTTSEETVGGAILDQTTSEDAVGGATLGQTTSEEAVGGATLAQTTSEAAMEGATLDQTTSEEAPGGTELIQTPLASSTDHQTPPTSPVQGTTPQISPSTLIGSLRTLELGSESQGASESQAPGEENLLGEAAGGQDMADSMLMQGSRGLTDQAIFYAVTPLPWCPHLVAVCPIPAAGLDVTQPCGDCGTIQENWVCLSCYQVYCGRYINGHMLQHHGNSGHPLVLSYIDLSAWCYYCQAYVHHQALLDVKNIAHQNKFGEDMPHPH
Method in brief: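 MV4-11 cells were exposed to a range of concentrations for 6 h. Protein extracts were run on SDS-PAGE and immunoblotted for acetylated α-tubulin, acetylated histone H3 and acetylated histone H4, with HSC70 as the loading reference. A representative blot of three independent experiments is shown.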

[3] = system: MV4-11; test: Induction of apoptosis in human MV4-11 cells assessed as viable cells at 4 microM measured after 18 hrs by Annexin V/Propidium iodide stain based Flow cytometry assay (reference value: 53.27%); format: functional; conditions: read-out: Activity
[4] = system: MV4-11; test: Induction of apoptosis in human MV4-11 cells assessed as late apoptotic cells at 2 microM measured after 18 hrs by Annexin V/Propidium iodide stain based Flow cytometry assay (reference value: 4.91%); format: functional
[5] = system: MV4-11; test: Induction of apoptosis in human MV4-11 cells assessed as late apoptotic cells at 1 microM measured after 18 hrs by Annexin V/Propidium iodide stain based Flow cytometry assay (reference value: 4.91%); format: functional
[6] = system: MV4-11; test: Induction of apoptosis in human MV4-11 cells assessed as early apoptotic cells at 1 microM measured after 18 hrs by Annexin V/Propidium iodide stain based Flow cytometry assay (reference value: 1.7%); format: functional
[7] = system: MV4-11; test: Induction of apoptosis in human MV4-11 cells assessed as viable cells at 1 microM measured after 18 hrs by Annexin V/Propidium iodide stain based Flow cytometry assay (reference value: 53.27%); format: functional; conditions: read-out: Activity
[8] = system: MV4-11; test: Induction of apoptosis in human MV4-11 cells assessed as early apoptotic cells at 0.5 microM measured after 18 hrs by Annexin V/Propidium iodide stain based Flow cytometry assay (reference value: 1.7%); format: functional
[9] = system: MV4-11; test: Induction of apoptosis in human MV4-11 cells assessed as viable cells at 0.5 microM measured after 18 hrs by Annexin V/Propidium iodide stain based Flow cytometry assay (reference value: 53.27%); format: functional; conditions: read-out: Activity
[10] = system: MV4-11; test: Induction of apoptosis in human MV4-11 cells assessed as early apoptotic cells at 0.25 microM measured after 18 hrs by Annexin V/Propidium iodide stain based Flow cytometry assay (reference value: 1.7%); format: functional
[11] = system: MM1.S; test: Cytotoxicity against human MM1.S cells measured after 72 hrs by spectrophotometer method; format: functional, cell-based
[12] = system: MV4-11; test: Induction of apoptosis in human MV4-11 cells assessed as late apoptotic cells at 4 microM measured after 18 hrs by Annexin V/Propidium iodide stain based Flow cytometry assay (reference value: 4.91%); format: functional
[13] = system: Fibroblast; test: Cytotoxicity against human fibroblasts measured after 72 hrs by spectrophotometer method; format: cell-based
[14] = system: Fibroblast; test: Cytotoxicity against pooled human fibroblasts measured after 72 hrs by spectrophotometer method; format: cell-based
[15] = Glutathione reactivity at pH 7.4 assessed as compound remaining measured after 30 mins by LC-MS/MS method; format: physicochemical; conditions: glutathione solution, read-out: Stabilty
[16] = Glutathione reactivity at pH 7.4 assessed as compound remaining measured after 60 mins by LC-MS/MS method; format: physicochemical; conditions: glutathione solution, read-out: Stabilty
[17] = Intrinsic clearance in mouse hepatocytes assessed per 10^6 cells measured after 120 mins by LC/MS/MS method; format: ADME, cell-based, Hepatocyte; conditions: read-out: CLH
[18] = Apparent permeability across basolateral to apical side in human Caco2 cells measured after 2 hrs by LC-MS/MS method; format: ADME, cell-based; conditions: Caco-2
Method in brief: (§1)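 Bidirectional Caco-2 permeability was measured as Papp in the apical-to-basolateral and basolateral-to-apical directions. The efflux ratio was calculated from the two directional Papp values.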

[19] = Efflux ratio of apparent permeability in human Caco2 cells measured after 2 hrs by LC-MS/MS method; format: ADME, cell-based; conditions: Caco-2; method in brief: as §1
[20] = Half life in CD1 mouse at 20 mg/kg, ip measured after 24 hrs by LC/MS/MS method; format: ADME, organism-based; conditions: in vivo
[21] = Cmax in CD1 mouse at 20 mg/kg, ip measured after 24 hrs by LC/MS/MS method; format: ADME, organism-based; design: route intraperitoneal, dose 20 mg/kg, time 24 hrs; conditions: in vivo
[22] = biological target: T1, Protein deacetylase HDAC6 (Homo sapiens); test: Inhibition of HDAC6 in human HeLa cells assessed as increase in acetylated alpha tubulin at 0.1 uM measured after 6 hrs by Immunofluorescent assay

Sequence of Histone deacetylase 1 (Q13547 whole entry): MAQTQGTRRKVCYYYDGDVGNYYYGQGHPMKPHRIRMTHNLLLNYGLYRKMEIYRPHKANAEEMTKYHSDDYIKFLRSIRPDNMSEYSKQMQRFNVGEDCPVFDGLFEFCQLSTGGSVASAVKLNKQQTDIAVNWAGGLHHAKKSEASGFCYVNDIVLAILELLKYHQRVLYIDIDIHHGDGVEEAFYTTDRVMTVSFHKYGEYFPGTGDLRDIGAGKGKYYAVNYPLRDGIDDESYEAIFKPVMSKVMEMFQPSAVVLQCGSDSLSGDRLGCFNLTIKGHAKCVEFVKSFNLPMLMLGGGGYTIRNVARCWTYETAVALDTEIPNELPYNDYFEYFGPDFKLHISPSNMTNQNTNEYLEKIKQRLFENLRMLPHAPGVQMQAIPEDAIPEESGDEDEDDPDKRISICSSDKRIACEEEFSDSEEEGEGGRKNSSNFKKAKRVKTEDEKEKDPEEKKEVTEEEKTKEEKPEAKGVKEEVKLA

IC50 [1]: > 1 µM
inhibition [2]: Active
remaining at 0.5 h [15]: 96.4%
remaining at 1 h [16]: 98%
hepatocyte CLint [17]: 27.3 µL/min/1e6 cells
Papp B→A at 2 h [18]: 0.94 ×10⁻⁶ cm/s
efflux ratio at 2 h [19]: 0.71
half-life [20]: 15 min
Cmax [21]: 526 ng/mL
inhibition [22]: Active
SMILES: O=C(NO)c1ccc(CNC(=O)c2c(F)c(F)c(F)c(F)c2F)cc1
viability at 4 µM [3]: 17.9%
Activity [4]: 15.93%
Activity [5]: 11.15%
Activity [6]: 4.27%
viability at 1 µM [7]: 35.6%
Activity [8]: 2.87%
viability at 0.5 µM [9]: 47.3%
Activity [10]: 1.69%
IC50 [11]: 1.9 µM
Activity [12]: 41%
IC50 [13]: 11.5 µM
IC50 [14]: 14.6 µM
